Assay results from the array DNA melting data of Ke et al. (doi:10.1101/2024.01.08.574731).

Experiments:
[1] = folding enthalpy; higher = less favourable; fluorescence melt of hairpins on a sequencing array, two-state fit; settings: sodium 0.088 M
How it was run: (§1)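 On a sequenced MiSeq flow cell, library hairpins with annealed Cy3 and quencher oligos were imaged for Cy3 fluorescence in 2.5 °C steps up to 60 °C, in 50 mM Na-HEPES pH 8.0, 25 mM NaCl. Normalisation used pre-quench Cy3 and control constructs. Bootstrapped two-state fits gave melting temperature and folding enthalpy, combined by inverse variance across four replicates and with fitted temperatures raised by 9.35 °C to match UV melts.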

[2] = melting temperature; fluorescence melt of hairpins on a sequencing array, two-state fit, raised by 9.35 °C to match UV melts; settings: sodium 0.088 M
How it was run: as §1

Sequence | folding enthalpy [1] | Tm [2]
GATCAAATCGTTGATC ((((((....)))))) | -30.6 kcal/mol | 42.4 °C
GATCAAATCTTTGATC ((((((....)))))) | -30.3 kcal/mol | 47.7 °C
GATCAAATGATTGATC ((((((....)))))) | -26.2 kcal/mol | 35.8 °C
GATCAAATGTTGATC ((((((...)))))) | -26.6 kcal/mol | 41.2 °C
GATCAAATTTTTGATC ((((((....)))))) | -39 kcal/mol | 47.7 °C
GATCAACACTTTGATC ((((((....)))))) | -37.8 kcal/mol | 47.6 °C
GATCAACAGTTTGATC ((((((....)))))) | -31.2 kcal/mol | 41.3 °C
GATCAACCAGTTGATC ((((((....)))))) | -41.9 kcal/mol | 50.4 °C
GATCAACCATTTGATC ((((((....)))))) | -32.8 kcal/mol | 42.3 °C
GATCAACCCTTTGATC ((((((....)))))) | -39.2 kcal/mol | 46.1 °C
GATCAACCTATTGATC ((((((....)))))) | -29 kcal/mol | 41.5 °C
GATCAACGAAAGTTAATC (((.(((....))).))) | -11.7 kcal/mol | 27.8 °C
GATCAACGAAAGTTATC (((.(((....)))))) | -9.84 kcal/mol | 25.4 °C
GATCAACGCGTTGATC ((((((....)))))) | -54.2 kcal/mol | 59.5 °C
GATCAACGGATTGATC ((((((....)))))) | -28 kcal/mol | 39.5 °C
GATCAACGTTTGATC ((((((...)))))) | -26.1 kcal/mol | 40.1 °C
GATCAACTGCTTGATC ((((((....)))))) | -31.5 kcal/mol | 44 °C
GATCAACTTTTTGATC ((((((....)))))) | -37.8 kcal/mol | 43.3 °C
GATCAAGATTTTGATC ((((((....)))))) | -28.5 kcal/mol | 44.5 °C
GATCAAGCCTTGATC ((((((...)))))) | -26.1 kcal/mol | 44.1 °C
GATCAAGCCTTTGATC ((((((....)))))) | -40.7 kcal/mol | 49.2 °C
GATCAAGCGATTGATC ((((((....)))))) | -39.6 kcal/mol | 48 °C
GATCAAGCTCTTGATC ((((((....)))))) | -38.9 kcal/mol | 48.3 °C
GATCAAGGATTTGATC ((((((....)))))) | -29.8 kcal/mol | 49.1 °C

Sequence | folding enthalpy [1] | Tm [2]
GATCAAGGTCTTGATC ((((((....)))))) | -37.5 kcal/mol | 48.6 °C
GATCAAGTCCTTGATC ((((((....)))))) | -38.2 kcal/mol | 49.7 °C
GATCAAGTGTTGATC ((((((...)))))) | -32 kcal/mol | 40.9 °C
GATCAAGTGTTTGATC ((((((....)))))) | -31.8 kcal/mol | 43.5 °C
GATCAAGTTATTGATC ((((((....)))))) | -35.8 kcal/mol | 49.8 °C
GATCAAGTTTTGATC ((((((...)))))) | -29.4 kcal/mol | 45.4 °C
GATCAATAACTTGATC ((((((....)))))) | -31.6 kcal/mol | 39.4 °C
GATCAATAGCTTGATC ((((((....)))))) | -29.6 kcal/mol | 40.5 °C
GATCAATCAATTGATC ((((((....)))))) | -36 kcal/mol | 45 °C
GATCAATCCGTTGATC ((((((....)))))) | -32.5 kcal/mol | 47 °C
GATCAATCTTTTGATC ((((((....)))))) | -34.1 kcal/mol | 46.5 °C
GATCAATGATTTGATC ((((((....)))))) | -32.7 kcal/mol | 44.8 °C
GATCAATGCGTTGATC ((((((....)))))) | -45.6 kcal/mol | 50.9 °C
GATCAATGCTTGATC ((((((...)))))) | -28.5 kcal/mol | 43.2 °C
GATCAATGCTTTGATC ((((((....)))))) | -39.7 kcal/mol | 47.5 °C
GATCAATGTATTGATC ((((((....)))))) | -41.1 kcal/mol | 51 °C
GATCAATTGTTTGATC ((((((....)))))) | -35.9 kcal/mol | 46.1 °C
GATCACAAGGTGATC ((((((...)))))) | -38.4 kcal/mol | 58.4 °C
GATCACACAGGTGATC ((((((....)))))) | -44.3 kcal/mol | 54.5 °C
GATCACACATGTGATC ((((((....)))))) | -38.1 kcal/mol | 57.9 °C
GATCACACCTGTGATC ((((((....)))))) | -47.3 kcal/mol | 57.2 °C
GATCACACGAAAGTGATC (((..(((....)))))) | -34.3 kcal/mol | 48.8 °C
GATCACAGCCGTGATC ((((((....)))))) | -44.6 kcal/mol | 57.8 °C
GATCACAGGAGTGATC ((((((....)))))) | -38.2 kcal/mol | 54.8 °C

Sequence | folding enthalpy [1] | Tm [2]
GATCACAGGGTGATC ((((((...)))))) | -36.8 kcal/mol | 61.2 °C
GATCACATACGTGATC ((((((....)))))) | -41.2 kcal/mol | 57.4 °C
GATCACATCGGTGATC ((((((....)))))) | -39.6 kcal/mol | 57 °C
GATCACATCGTGATC ((((((...)))))) | -41 kcal/mol | 58.3 °C
GATCACCAAAGTGATC ((((((....)))))) | -50.8 kcal/mol | 55.2 °C
GATCACCAATGTGATC ((((((....)))))) | -35.3 kcal/mol | 54.1 °C
GATCACCACGGTGATC ((((((....)))))) | -41.4 kcal/mol | 62.9 °C
GATCACCAGAGTGATC ((((((....)))))) | -40 kcal/mol | 57.2 °C
GATCACCAGGTGATC ((((((...)))))) | -26.5 kcal/mol | 54.8 °C
GATCACCAGTGTGATC ((((((....)))))) | -47.5 kcal/mol | 53.3 °C
GATCACCATGGTGATC ((((((....)))))) | -43.6 kcal/mol | 63.8 °C
GATCACCCCGGTGATC ((((((....)))))) | -36.8 kcal/mol | 59.8 °C
GATCACCCGGTGATC ((((((...)))))) | -44.2 kcal/mol | 56.3 °C
GATCACCCGTGTGATC ((((((....)))))) | -47.7 kcal/mol | 55.5 °C
GATCACCGAAGTGATC ((((((....)))))) | -38.1 kcal/mol | 55.8 °C
GATCACCGCCGTGATC ((((((....)))))) | -48.4 kcal/mol | 54.4 °C
GATCACCGGTGTGATC ((((((....)))))) | -38 kcal/mol | 54.8 °C
GATCACCGTGGTGATC ((((((....)))))) | -29.5 kcal/mol | 66.3 °C
GATCACCGTGTGATC ((((((...)))))) | -42.3 kcal/mol | 58.3 °C
GATCACCTCGTGATC ((((((...)))))) | -38.2 kcal/mol | 59.3 °C
GATCACCTGCGTGATC ((((((....)))))) | -48.3 kcal/mol | 54.9 °C
GATCACCTGGGTGATC ((((((....)))))) | -47.5 kcal/mol | 62.6 °C
GATCACCTGTGTGATC ((((((....)))))) | -37.8 kcal/mol | 57 °C
GATCACCTTGGTGATC ((((((....)))))) | -37.2 kcal/mol | 67 °C
